Source: PubChem BioAssay
Only some compounds are listed: those with a hit (about 1.1% of all), similar ones and a draw of the others.
aDG glyco up – alpha-DG glycosylation activation | 360,000 compounds, 0.22% hits | activation, % at 10 µM | AID 624168 | Pro5-aDG cells, alpha-DG glycosylation AlphaScreen (IIH6); 0% Pro5, 100% B10-LARGE cell signal;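 active means activation of at least 8% versus controls, or a plate z-score of at least 8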;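 further: Pro5 are CHO cells carrying HIG-tagged alpha-DG that lacks glycosylation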
GRK2 aptamer HTS – blocks RNA aptamer binding to human GRK2; bead flow cytometry, FAM-aptamer displacement from GRK2; inhibition of aptamer binding, % at 10 µM; 330,000 compounds, 0.59% hits; AID 488847;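 active means inhibition of aptamer binding above 40%, roughly 3 SD of noise, on plates passing a quality check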;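 further: median bead fluorescence of bound FAM aptamer so fluorescent compounds give negative values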
Target sequence (P25098 whole entry, looked up): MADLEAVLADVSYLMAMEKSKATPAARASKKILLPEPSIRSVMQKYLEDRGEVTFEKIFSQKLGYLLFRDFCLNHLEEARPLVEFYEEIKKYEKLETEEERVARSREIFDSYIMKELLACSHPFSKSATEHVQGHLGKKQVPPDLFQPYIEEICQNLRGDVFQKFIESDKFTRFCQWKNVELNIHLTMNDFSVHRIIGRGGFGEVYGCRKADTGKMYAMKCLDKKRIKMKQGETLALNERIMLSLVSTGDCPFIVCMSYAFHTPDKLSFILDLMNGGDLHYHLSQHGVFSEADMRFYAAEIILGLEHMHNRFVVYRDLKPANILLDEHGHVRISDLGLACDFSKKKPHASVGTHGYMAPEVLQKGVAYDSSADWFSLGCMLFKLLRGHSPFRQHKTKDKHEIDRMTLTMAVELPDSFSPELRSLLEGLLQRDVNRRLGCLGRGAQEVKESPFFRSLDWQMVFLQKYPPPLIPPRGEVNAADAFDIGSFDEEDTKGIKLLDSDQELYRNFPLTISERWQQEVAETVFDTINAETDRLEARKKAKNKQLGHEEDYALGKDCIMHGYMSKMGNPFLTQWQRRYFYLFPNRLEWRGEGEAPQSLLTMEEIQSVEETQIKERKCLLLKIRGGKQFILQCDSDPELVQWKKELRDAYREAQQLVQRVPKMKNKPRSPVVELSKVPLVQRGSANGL
T cell modulator – T cell immune modulation candidate. response (vesicle binding), % at 7 µM. 330,000 compounds, 0.068% hits. 2C CD8+ T cell-vesicle binding, flow cytometry; hits give low values;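 active means response, share of CD8 T cells binding vesicles, and their 90th percentile fluorescence all below set limits, cut at about 80% in these data, passing the limit was not always enough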;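 further: values below 100% mean blocked vesicle binding to the CD8+ T cells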
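Benchmarks: naked versus QL9-loaded vesicles / Assay system: purified 2C TCR transgenic mouse naive CD8+ T cells / Technique: high-throughput flow cytometry with anti-B7-1 and anti-CD8 staining / Timing: Cell–vesicle co-incubation 1.5 h at 37 °C, staining 20 min on ice / Read-out: percent CD8+ FL2 mean versus row control / Probe or stimulus: QL9-loaded Drosophila micro-vesicles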
CaV13 ICDI inh – Disruptors of the CACNA1D IQ motif to Ca2+-dependent inactivation inhibitor domain association, primary screening, Förster resonance energy transfer in intact living …; HEK cells, CFP/YFP FRET ICDI-IQ, plate reader, 10 min; percent FRET-ratio fall versus neutral wells; inhibition, % at 12.3 µM; 340,000 compounds, 0.098% hits; AID 743397;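 active means mean replicate inhibition of at least 30% and at least 1% of replicates passing that level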;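 further: 0% = median of the neutral control wells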
procasp7 counter – activates human procaspase-7, counter-screen for procaspase-3 activators; activation, % at 8.5 µM; P55210; recombinant procaspase-7, Ac-DEVD-pNA absorbance 405 nm; D23A/D198A/D206A triple mutant, cannot self-cleave; scale: DMSO 0, 5 µM enzyme 100; 330,000 compounds, 0.093% hits;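 active means percent activation above the screen-wide mean plus 3 SD, cut at about 25% in these data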
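Assay system: Uncleavable procaspase-7 mutant enzyme | Input: 2 µM procaspase-7 mutant as dispensed | Timing: 1 h compound preincubation, 2 h substrate cleavage, 25 °C | Repeats: One well per compound | Control set: DMSO wells as 0%, DMSO with 5 µM added PC-7 as 100% | Technique: Epi-absorbance of released pNA at 405 nm, two timepoints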
procasp3 activ – activates human procaspase-3; recombinant procaspase-3 D3A, Ac-DEVD-pNA absorbance 405 nm; activation, % at 8.5 µM; 330,000 compounds, 0.11% hits;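 active means activation above the mean of all tested compounds plus 3 SD, cut at about 21% in these data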;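 further: 0% = DMSO alone and 100% = DMSO wells spiked with extra 5 µM PC-3 D3A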
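Technique: 405 nm absorbance of p-nitroaniline, reads at 0 and 120 min; Test system: Procaspase-3 D3A mutant; Incubation: 1 h enzyme-compound preincubation, then 2 h substrate reaction, 25 °C; Repeats: singlicate, each compound tested once; Benchmarks: low control DMSO wells, high control DMSO plus 5 µM PC-3 D3A.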
* = called active by the depositor; i = inactive; x = no result given; + = active, no number; ! = not active in a repeat.

SMILES	aDG glyco up	GRK2 aptamer HTS	T cell modulator	CaV13 ICDI inh	procasp7 counter	procasp3 activ
CCOC(=O)c1c2ccc(OCC(=O)NN)cc2n2ccccc12	0	2	360	+	6	5
CCn1c(=S)sc2c(=O)n(CC(=O)Nc3ccccc3OC)c(C)nc21	0	0	229	-7	-3	-1
Nc1ccc(C(=O)N/N=C/c2cn(Cc3ccc(F)cc3)c3ccccc23)cc1	0	0	339	x	x	x
COC(=O)N1C[C@H](Oc2ncccn2)[C@H]2C[C@@H]1c1ccccc1O2	x	x	x	-5	x	x
O=C1c2ccc3c4c(ccc(c24)C(=O)N1c1cccc(O)c1)C(=O)N(c1cccc(O)c1)C3=O	4.0*	0	789	-14	-1	1
CC(=O)Oc1ccc2ccccc2c1C(NC(=O)Cc1ccccc1)c1ccc(Cl)cc1 (stereo not drawn)	0	0	570	-5	3	12
COc1ccc(CN2C(=O)C(C)Nc3ncnc(N4CCOCC4)c32)cc1 (stereo not drawn)	0	4	0	-5	7	4
Cc1cc(Cl)ccc1NC(=O)COC(=O)CCNS(=O)(=O)c1ccccc1	0	0	0.0*	-4	5	0
Cc1ccc(Cl)cc1NC(=O)N(C)CCOC(=O)Nc1cccc(Cl)c1	x	x	x	-5	x	x
Cc1ccc(S(=O)(=O)N(C)C[C@@H]2Oc3ncc(C#CCC(C)C)cc3C(=O)N([C@H](C)CO)C[C@H]2C)cc1	0	x	x	-7	x	x
CCc1cccc(C)c1NC(=S)NCc1ccc2c(c1)cc(C)n2C	0	20	389	57*	7	2
C=C(C)C(=O)Nc1ccc2c(c1)OCCOCCOCCO2	0	93*	380	4	2	-4
Cc1nc2ccc(CN(C)c3ccc(C(=O)N[C@@H](CCC(=O)O)C(=O)O)s3)cc2c(=O)[nH]1	x	53*	591	x	-31	-10
Cc1oc(=O)cc(OCc2ccccc2)c1C	0	45*	x	-10	9	9
NNC(=O)c1ccc(N2CCc3ccccc32)c([N+](=O)[O-])c1	-1	19	210	-5	-7	4
COc1ccc(CN2CCCN(S(=O)(=O)c3ccc(Br)cc3)CC2)cc1	0	4	237	-21	8	7
C=CCN1C(=O)c2ccc(C(=O)N3CCN(S(=O)(=O)c4cccc(F)c4)CC3)cc2C1=O	0	5	234	-2	2	-2
O=C(/C=C/c1ccc(Cl)cc1)N1CCN(Cc2ccccc2)CC1	0	44*	142	-5	10	3
COc1ccc(OC)c(/C=C/C(=O)N(C)CC(=O)Nc2ccc(N3CCOCC3)cc2)c1	0	1	292	-7	-1	0
COC(=O)c1cc2c(c3c4ccccc4n(S(=O)(=O)c4cccc(C)c4)c13)C(=O)N(C)C2	x	x	x	-10	x	x
Cc1cccc(OCCCN2CCC(C(O)(c3ccccc3)c3ccccc3)CC2)c1	x	x	x	-8	x	x
CC(=O)N(C)C1=C(N2CCOCC2)C(=O)c2ccccc2C1=O	5.5*	3	486	x	1	0
COc1ccc(Cc2c(-c3ccc(OC)c(OC)c3)nc3ccc(C)cn23)c(C)c1	0	x	x	-7	x	x
CCn1cc(/C=N\NC(=O)c2c[nH]c3ccccc23)c(C)n1	0	0	514	-3	4	-4
CC(C)CNC(=O)c1cccc(NC(=O)c2ccco2)c1	0	0	474	-9	9	-1
SMILES	aDG glyco up	GRK2 aptamer HTS	T cell modulator	CaV13 ICDI inh	procasp7 counter	procasp3 activ
O=C(NCc1ccc(F)cc1)C1CCCN1C(=O)Nc1cccc(F)c1 (stereo not drawn)	0	0	0	64*	5	-6
CS(=O)(=O)Nc1cccc(-c2ccc3nncn3c2)c1	0	x	x	-4	x	x
CCOc1ncccc1C(=O)OCC(=O)N(CC(C)C)c1c(N)n(Cc2ccccc2)c(=O)[nH]c1=O	0	0	316	-6	-6	0
O=C(NCC(c1ccc(F)cc1)N1CCOCC1)c1ccccc1F (stereo not drawn)	0	1	417	2	4	-1
CCOC(=O)c1cc(-c2ccccc2)sc1NC(=O)C(C)OC(=O)c1cccnc1Cl (stereo not drawn)	0	100*	409	-5	2	5
C=CCOc1ccc(C[C@H](N)C(=O)NC[C@H]2O[C@@H](n3cnc4c(N)ncnc43)[C@H](O)[C@@H]2O)cc1	0	43*	x	x	2	-3
N#C/C(C(=O)N1CCCCC1)=C1/N=C(N)c2ccccc21	0	100*	282	-5	2	1
COc1ccc2c(c1)C(c1ccc([N+](=O)[O-])cc1)=NNC(c1ccco1)=N2	0	0	0.0*	-7	12	12
CN(Cc1ccccc1)CC(O)COc1ccc(CNCc2ccc(Cl)s2)cc1 (stereo not drawn)	6.2*	0	237	-6	5	-4
O=C(O)CC(NCc1ccco1)C(=O)OCCc1ccccc1 (stereo not drawn)	0	0	258	x	11	-1
O=C(CSc1ncn[nH]1)CSc1ncn[nH]1	0	0	11*	7	3	-1
CCc1ccc(CCC(=O)Nc2ccc(OC)cc2)o1	0	4	439	-5	0	3
OCC[C@@H]1C[C@H](O)[C@@H](O)[C@@]2(CCCc3ccccc3O2)O1	0	3	708	-9	3	4
Cc1n[nH]c(=O)c2c(NC(=O)CSc3nc4ccccc4c(=O)n3CCCOC(C)C)oc(C)c12	0	0	179	-3	-1	-9
CC(C)NC(=S)NCc1cccnc1	1	99*	306	-12	14	2
Cc1csc(SC(C)C(=O)Nc2ccc3c(c2)OCCO3)n1 (stereo not drawn)	0	3	i	-1	6	4
COc1ccc(CNC(=O)c2c(N)[nH]c(C(=O)c3ccccc3)c2-c2ccc3ccccc3c2)cc1OC	x	x	x	-16	x	x
COc1ccc(-n2cc(CNCc3cccnc3)c(-c3cccc(F)c3)n2)cc1	0	0	281	5	-4	-6
O=C(N[C@H]1C/C=C\C[C@@H](CC(=O)N(CCO)Cc2ccccc2)C(=O)N2CCC[C@@H]2COC1=O)OCC1c2ccccc2-c2ccccc21	0	0	0.0*	x	3	-1
Cc1ccc(N2C(=O)C(NC(=O)c3ccccc3F)(C(F)(F)F)C3=C2CC(C)(C)CC3=O)cc1 (stereo not drawn)	0	75*	132	-3	-5	0
CC1CCCCC1NC(=O)CN1C(=O)c2cccc(N)c2C1=O (stereo not drawn)	0	x	x	+	x	x
CCCCC1OC(CCc2ccccc2)CC2=C1C(=O)OC(C)(C)O2 (stereo not drawn)	x	x	x	-10	x	x
O=C(O)c1cccc(NC(=O)c2cn(-c3ccccc3)nc2-c2cccc(Br)c2)c1	0	3	453	69*	-5	-2
